Screens deposited in PubChem by several laboratories.
Compounds with a hit are over-represented: about 3.5% of the library has one in this group of screens.
ABCG2 block: inhibitors of human ABCG2 transporter, ABCB1 counter-screen. Q9UNQ0. hit rate 0.1% among 190,000. inhibition, % at 6.6 µM. IgMXP3 cells, JC-1 efflux, flow cytometry;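 active = inhibition above 80%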;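 note: 0% = DMSO and 100% = nicardipine control wells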
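Incubation: cells with compound and JC-1, 10 min at 25 °C, rotating, no wash / Test system: IgMXP3 (ABCG2) plus far-red-tagged CCRF-Adr (ABCB1) cells / Compound dosing: one concentration, 6.6 µM final / Also added: JC-1 fluorescent substrate / Evaluation: efflux inhibition in percent versus controls / Detection: flow cytometry, 530 nm JC-1 signal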
ABCB1 inh: human ABCB1 inhibition, ABCG2 as counter-screen; AID 1326; CCRF-Adr cells, JC-1 efflux, flow cytometry; inhibition, % at 6.6 µM; P08183; hit rate 0.067% among 190,000; in the data active = inhibition above about 40%;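 note: 0% = vehicle and 100% = reference inhibitor; higher value means more JC-1 retained so stronger ABCB1 efflux block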
MEKK2 mut-MEK5: signal of MEK5 binding to mutant human MEKK2 PB1 domain; AID 1530; hit rate 0.35% among 290,000; bead flow cytometry, Alexa488-MEK5 binding to MEKK2 mutant; percent response, % at 10 µM; in the data active = percent response above about 24%, passing the limit was not always enough
WT yeast gro inh: growth inhibition of WT yeast, mitochondrial fusion screen. inhibition, % at 10 µM. hit rate 2.1% among 190,000. mitochondrial fusion phenotypic screen, WT strain. AID 1362; in the data active = inhibition above about 58%; tested in S. cerevisiae
MEKK3 PB1 HTS: MEKK3-MEK5 PB1 interaction, increase or decrease | binding response (% of control), % at 10 µM | Q99759 | bead-based flow cytometry, Alexa488-MEK5 binding to MEKK3; actives lie on both sides; 0 = blocked by unlabeled MEK5, 100 = vehicle | hit rate 1.4% among 290,000;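 active = binding response more than 3 SD above or below the average of its plate-row segment, actives on both sides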;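 note: Alexa488 bead fluorescence after subtracting the streptavidin-only scavenger bead signal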
Target sequence (Q99759 whole entry, looked up): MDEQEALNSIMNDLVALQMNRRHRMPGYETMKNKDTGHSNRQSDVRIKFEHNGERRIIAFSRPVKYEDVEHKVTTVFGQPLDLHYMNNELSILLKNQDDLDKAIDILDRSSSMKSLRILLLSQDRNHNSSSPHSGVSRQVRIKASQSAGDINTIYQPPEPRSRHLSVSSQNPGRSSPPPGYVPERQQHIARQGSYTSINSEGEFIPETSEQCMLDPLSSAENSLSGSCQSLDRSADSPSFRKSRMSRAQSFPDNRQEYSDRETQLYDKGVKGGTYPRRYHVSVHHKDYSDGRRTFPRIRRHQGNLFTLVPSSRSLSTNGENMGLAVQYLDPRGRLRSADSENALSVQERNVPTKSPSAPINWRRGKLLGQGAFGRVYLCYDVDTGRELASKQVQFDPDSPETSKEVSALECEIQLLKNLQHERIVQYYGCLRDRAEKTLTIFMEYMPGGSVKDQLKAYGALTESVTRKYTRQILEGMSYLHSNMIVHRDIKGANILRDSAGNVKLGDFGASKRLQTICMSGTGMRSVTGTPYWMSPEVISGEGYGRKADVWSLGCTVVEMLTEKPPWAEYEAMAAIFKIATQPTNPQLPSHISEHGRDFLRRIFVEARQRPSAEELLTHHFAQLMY
MEKK2wt PB1 HTS: raises or lowers MEK5 binding to wildtype human MEKK2 PB1 domain | Q9Y2U5 | bead flow cytometry, Alexa488-MEK5 binding to MEKK2 WT; actives lie on both sides | binding response (% of control), % at 10 µM | hit rate 1.1% among 290,000 | AID 1531; in the data active = binding response below about 67% or above about 130%
MEKK2wt confirm: raises or lowers MEK5 binding to wildtype human MEKK2, retest. AID 1892. binding response (% of control), % at 10 µM. bead flow cytometry, Alexa488-MEK5 binding to MEKK2 WT; actives lie on both sides. hit rate 2.4% among 5,900. shares compounds with MEKK3 PB1 HTS; in the data active = binding response below about 16% or above about 210%; inactive = in between
MEKK2mut confirm: signal of MEK5 binding to mutant human MEKK2, retest. shares compounds with MEKK3 PB1 HTS. bead flow cytometry, Alexa488-MEK5 binding to MEKK2 mutant. percent response, % at 10 µM. hit rate 2% among 5,900; in the data active = percent response mostly above about 71%, no sharp cut-off; inactive = mostly below about 38%;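 note: higher means compound restores mutant binding toward wildtype level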
MEKK3-MEK5 inh: MEKK3-MEK5 PB1 inhibition, single concentration confirmation; shares compounds with MEKK3 PB1 HTS; bead flow cytometry, Alexa488-MEK5 binding to MEKK3; stronger effect = lower value; binding response (% of control), % at 10 µM; hit rate 1.8% among 5,900; AID 1894;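 active = binding response below 72% of control, or above a set upper limit, though filed actives all read lower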;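 note: 100% = DMSO only wells and 0% = binding blocked by excess unlabeled MEK5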
* hit, by the source's call; / = no result given; [ ] = dose if it differs, or a comment.

SMILES | ABCG2 block | ABCB1 inh | MEKK2 mut-MEK5 | WT yeast gro inh | MEKK3 PB1 HTS | MEKK2wt PB1 HTS | MEKK2wt confirm | MEKK2mut confirm | MEKK3-MEK5 inh
CCN1CCN(S(=O)(=O)c2c[nH]c(C(=O)OC)c2)CC1 | / | / | 0 | / | 103 | 99 | / | / | /
O=c1c2c(n3cnnc3n1-c1ccccc1)-c1ccccc1CC21CCCCC1 | 3 | 1 | 9 | 16 | 102 | 108 | / | / | /
Cc1cc(OCCN2CCCCCC2)ccc1[N+](=O)[O-] | 1 | 0 | 14 | 9 | 97 | 104 | / | / | /
Cc1ccc(-c2nnn(CC(=O)Nc3nnc(C(C)C)s3)n2)cc1 | 0 | 0 | -42 | -7 | 95 | 100 | / | / | /
C#CCOCCOCCOCCNc1nc(N2CCN(C(=O)C(Cc3ccc(O)cc3)n3cc(C(N)CC(C)C)nn3)CC2)nc(N2CCN(C(=O)C(Cc3cc4ccccc4[nH]3)n3cc(C(N)C(C)CC)nn3)CC2)n1 (stereo not drawn) | -1 | 0 | 118* | -22 | 111 | 239* | 237* | 89* | 106
O=S(=O)(c1cccs1)N1CCC(CO)(Cc2ccc(Cl)cc2)CC1 | 1 | 0 | -4 | 26 | 95 | 100 | / | / | /
O=C(NCCCn1ccnc1)/C(=C/c1ccco1)NC(=O)c1ccco1 | / | / | -11 | / | 66*[inhibitor] | 70 | 101 | 2 | 105
COc1ccc(S(=O)(=O)N2CCCCCC2)cc1NC(=O)Cc1cc(OC)c(OC)c(OC)c1 | 11 | 2 | 1 | -13 | 102 | 102 | / | / | /
O=C(NCc1ccc2c(c1)OCO2)c1ccc(Br)cc1 | / | / | 4 | / | 99 | 108 | / | / | /
N#C/C(=C/c1ccc(N2CCCCCC2)o1)c1cccc(F)c1 | 13 | 9 | 6 | 2 | 103 | 103 | / | / | /
O=C1CC(c2ccc3c(c2)OCCO3)Oc2ccc([N+](=O)[O-])cc21 (stereo not drawn) | / | / | 17 | / | 109 | 134* | 93 | -27 | 95
C/C(CC(=O)NCCN1CCOCC1)=N\NC(=O)c1ccncc1 | / | / | 22 | / | 107 | 107 | / | / | /
COc1ccc(-c2noc(=O)n2CC(=O)N2CCC(Cc3ccccc3)CC2)cc1 | 3 | 0 | -7 | -1 | 97 | 90 | / | / | /
O=C(Nc1ccc(F)cc1)Nc1ccc(Oc2ncnc3cc(Cl)ccc23)nc1 | / | / | -33 | / | 69*[inhibitor] | 75 | 104 | 2 | 102
COc1ccc(Cl)cc1NC(=O)CNc1ccccc1CN(C)C1CCCCC1 | 4 | 0 | 36 | 30 | 106 | 154* | 156 | 34 | 114
OC(CNCCC(c1ccccc1)c1ccccc1)COc1ccccc1 (stereo not drawn) | -2 | -1 | 142* | 74* | 109 | 313* | 115 | 5 | 105
COc1ccc(S(=O)(=O)N2CCCCCC2)cc1NC(=O)Cc1ccccc1F | / | / | -19 | / | 75*[inhibitor] | 79 | 104 | 0 | 102
FC(F)(F)c1n[nH]c(=S)n1/N=C/c1ccco1 | -4 | -1 | -1 | 2 | 95 | 98 | / | / | /
Cc1cc(NC(=O)COC(=O)C2CC(=O)N(c3ccc(Cl)cc3)C2)no1 (stereo not drawn) | / | / | 0 | / | 101 | 106 | / | / | /
CCC(C)[C@H](NC(=O)OC(C)(C)C)C(=O)NCC1CCC(C(=O)N[C@@H](Cc2ccccc2)C(=O)O)CC1 (stereo partly drawn) | / | / | 8 | / | 105 | 105 | / | / | /
CCS(=O)(=O)N1CCC(C(=O)c2ccc(Cl)cc2)CC1 | 10 | 1 | 5 | -1 | 107 | 104 | / | / | /
Cc1ccc(N2CCN(C(=O)C3CCC(=O)N(Cc4ccc(Cl)cc4)C3)CC2)c(C)c1 (stereo not drawn) | / | / | 2 | / | 101 | 102 | / | / | /
O=C(COC(=O)c1ccc2c(=O)n3c(nc2c1)CCC3)NC1CCS(=O)(=O)C1 (stereo not drawn) | -1 | 0 | / | -11 | / | / | / | / | /
COc1ccc(/C=N/NC(=O)Cn2cnc3c2c(=O)n(C)c(=O)n3C)c(OC)c1OC | / | / | -33 | / | 71*[inhibitor] | 67 | 98 | 1 | 103
CCCC(=O)NC(NC(=S)Nc1ccc(S(N)(=O)=O)cc1)C(Cl)(Cl)Cl (stereo not drawn) | -5 | -1 | 0 | -14 | 131* | 107 | 102 | 5 | 104
SMILES | ABCG2 block | ABCB1 inh | MEKK2 mut-MEK5 | WT yeast gro inh | MEKK3 PB1 HTS | MEKK2wt PB1 HTS | MEKK2wt confirm | MEKK2mut confirm | MEKK3-MEK5 inh
CN(C)S(=O)(=O)c1ccc(NC(=O)C2CC3C=CC2C3)cc1 (stereo not drawn) | 6 | 0 | -46 | 5 | 3.0*[inhibitor] | 9.0*[inhibitor] | 92 | -16 | 79
CC(=O)O/N=C(/c1nonc1N)N1CCN(c2ccc([N+](=O)[O-])cc2Cl)CC1 | 5 | 1 | -2 | -13 | 101 | 101 | / | / | /
CCN(CC)CCNC(=O)c1ccc(NC(=O)c2ccc(COc3ccccc3)cc2)cc1 | / | / | 26* | / | 101 | 162* | 168 | 31 | 106
Cc1ccsc1/C=C(/C#N)C(=O)NCc1ccccc1 | 7 | 1 | 58* | 0 | 108 | 112 | 99 | -3 | 101
Cc1nn2c(COc3ccc(NC(=O)c4ccccc4Cl)cc3)nnc2c2ccccc12 | 15 | 17 | 0 | 9 | 119 | 107 | / | / | /
CCCCCCCNC(=O)C1(CC2CC(c3ccc(Cl)cc3)=NO2)CCN(C(=O)Cc2ccc(F)cc2)CC1 (stereo not drawn) | / | / | 2 | / | 101 | 98 | / | / | /
COc1ccc(CN2CCNC(=O)C2CC(=O)NC2Cc3ccccc3C2)c(OC)c1 (stereo not drawn) | 0 | 0 | 4 | -16 | 99 | 105 | / | / | /
C/C(=C/C(=O)N1CCc2ccccc21)C(=O)O | 6 | 0 | 4 | 14 | 145* | 117 | 98 | 2 | 101
CC(C)NS(=O)(=O)c1ccc(NCCCn2ccnc2)c([N+](=O)[O-])c1 | / | / | 9 | / | 105 | 105 | / | / | /
CCOC(=O)CC1COCCN1Cc1cn[nH]c1-c1cc(OC)c(OC)c(OC)c1 (stereo not drawn) | / | / | -18 | / | 89 | 90 | / | / | /
COc1ccc(C(=O)CSc2nc3ccc([N+](=O)[O-])cc3[nH]2)cc1 | 3 | 0 | 9 | 4 | 98 | 122 | / | / | /
CN(C)CCCNC(=O)c1ccc(-c2nc(-c3ccc(Cl)cc3)cs2)cc1 | 3 | 0 | 40 | 91 | 107 | 252* | 199 | 47 | 108
OCCCCCNc1ncnc2ccccc12 | 3 | 0 | 12 | -4 | 128* | 111 | 101 | 2 | 98
CC12C=CC3(O1)C(C(=O)N(c1ccccc1)C3C(=O)NC1CCCC1)C2C(N)=O (stereo not drawn) | -1 | 0 | -3 | -14 | 20*[inhibitor] | 29*[inhibitor] | 102 | 2 | 102
O=c1cc(O)c2sc3nc(-c4ccccc4)cc(C(F)(F)F)c3c2[nH]1 | 0 | 0 | 0 | -3 | 8.0*[inhibitor] | 95 | 101 | 4 | 104
S=C(Nc1ccc(Cl)cc1)NC1CC2CCC(C1)N2Cc1ccccc1 (stereo not drawn) | 6 | 2 | 41 | 32 | 110 | 156* | 142 | 28 | 110
